Data: ChEMBL document CHEMBL2331205, “Anti-hepatitis B virus and anti-cancer activities of novel isoflavone analogs” (Eur J Med Chem, 2013)

Experiments:
A549 = assay: Growth inhibition of human A549 cells after 48 hrs by MTT assay; format: functional, cell-based; conditions: A549, 48 h
Procedure, shortened: (§1)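 Cells seeded at 8000/well, treated 24 h later in duplicate with a range of concentrations (DMSO stock 10 g/L diluted in fresh medium), 48 h at 37 °C, 5% CO2. MTT (5 mg/ml in PBS) added for 4 h, formazan dissolved in DMSO, absorbance read at 570 nm. IC50 is the concentration giving 50% survival.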

HeLa = assay: Growth inhibition of human HeLa cells after 48 hrs by MTT assay; format: functional, cell-based; procedure, shortened: as §1
[1] = Growth inhibition of human QGY7701 cells after 48 hrs by MTT assay; format: functional; conditions: QGY7701, 48 h; procedure, shortened: as §1
Huh-7 = assay: Growth inhibition of human HuH7 cells after 48 hrs by MTT assay; format: functional, cell-based; conditions: Huh-7, 48 h; procedure, shortened: as §1
[2] = Growth inhibition of human L02 cells after 48 hrs by MTT assay; format: functional, cell-based; conditions: L02, 48 h; procedure, shortened: as §1
[3] = Selectivity index, ratio of CC50 for human HepG2(2.2.15) cells to IC50 for HBV infected in human HepG2(2.2.15) cells assessed as inhibition of HBsAg production; format: functional
Procedure, shortened: (§2)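 Selectivity index calculated as CC50 in HepG2 2.2.15 cells (MTT, 9-day exposure) divided by IC50 for HBeAg or HBsAg reduction (ELISA of 9-day supernatants).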

[4] = Cytotoxicity against human HepG2(2.2.15) cells compound treated for 48 hrs followed by incubation for 9 days by MTT assay; format: cell-based
Procedure, shortened: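 HepG2 2.2.15 cells kept 48 h in plates before adding compounds (DMSO stocks serially diluted in medium), then incubated at 37 °C for 9 days. Media-only wells as blank. MTT (5 g/L) added 4 h before lysis in 10% SDS/50% DMF, pH 7.2; OD at 570 nm gives percent cell death; CC50 derived.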

Hepatitis B virus [5] = assay: Antiviral activity against HBV infected in human HepG2(2.2.15) cells assessed as inhibition of viral replication after 9 days by fluorescence PCR method; format: functional, organism-based; conditions: HepG2 2.2.15, 216 h
Procedure, shortened: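 HepG2 2.2.15 cells given a range of compound concentrations for nine days; HBV DNA quantified by fluorescence PCR. IC50 taken as the concentration giving 50% inhibition of HBV DNA replication.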

Hepatitis B virus [6] = assay: Antiviral activity against HBV infected in human HepG2(2.2.15) cells assessed as inhibition of HBeAg production after 9 days by ELISA; format: functional, organism-based; conditions: HepG2 2.2.15, 216 h
Procedure, shortened: (§3)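 HepG2 2.2.15 cells (HBV-producing) given a range of compound concentrations for nine days; culture supernatants collected and HBsAg or HBeAg levels measured by ELISA. IC50 taken as the concentration giving 50% inhibition of antigen level.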

Hepatitis B virus [7] = assay: Antiviral activity against HBV infected in human HepG2(2.2.15) cells assessed as inhibition of HBsAg production after 9 days by ELISA; format: functional, organism-based; conditions: HepG2 2.2.15, 216 h; procedure, shortened: as §3
[8] = Selectivity index, ratio of CC50 for human HepG2(2.2.15) cells to IC50 for HBV infected in human HepG2(2.2.15) cells assessed as inhibition of HBeAg production; format: functional; procedure, shortened: as §2
[9] = Selectivity index, ratio of CC50 for human HepG2(2.2.15) cells to IC50 for HBV infected in human HepG2(2.2.15) cells assessed as inhibition of viral replication; format: functional
Procedure, shortened: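 Selectivity index calculated as CC50 in HepG2 2.2.15 cells (MTT, 9-day exposure) divided by IC50 for HBV DNA reduction measured by fluorescence PCR after 9 days.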

Compound	IC50 (A549)	IC50 (HeLa)	IC50 [1]	IC50 (Huh-7)	IC50 [2]	Ratio CC50/IC50 [3]	CC50 at 48 h [4]	IC50 (Hepatitis B virus [5])	IC50 (Hepatitis B virus [6])	IC50 (Hepatitis B virus [7])	Ratio CC50/IC50 [8]	Ratio CC50/IC50 [9]
COc1ccc2c(=O)c(/C=C/C(=O)NCCc3ccccc3F)coc2c1	10.3 µM	12.2 µM	81.7 µM	> 100 µM	> 200 µM	9.55	457 µM	> 100 µM	> 100 µM	47.9 µM	–	–
COc1ccc2c(=O)c(/C=C/C(=O)NCCc3cccc(F)c3)coc2c1	9.77 µM	15.3 µM	23.4 µM	8.96 µM	> 200 µM	–	1030 µM	> 100 µM	> 100 µM	> 100 µM	–	–
COc1ccc2c(=O)c(/C=C/C(=O)NCCc3ccc(F)cc3)coc2c1	18.9 µM	> 100 µM	24.8 µM	29.2 µM	> 200 µM	53.64	786 µM	> 100 µM	14.7 µM	14.7 µM	53.45	–
Cc1ccccc1NC(=O)/C=C/c1coc2cc(O)ccc2c1=O	> 100 µM	8.67 µM	9.32 µM	11.1 µM	> 200 µM	–	374 µM	> 100 µM	> 100 µM	> 100 µM	–	–
COc1ccc(NC(=O)/C=C/c2coc3cc(O)ccc3c2=O)cc1	12.8 µM	> 100 µM	> 100 µM	> 100 µM	> 200 µM	–	976 µM	7.01 µM	> 100 µM	> 100 µM	–	139.21
O=C(/C=C/c1coc2cc(O)ccc2c1=O)NCc1ccccc1	> 100 µM	> 100 µM	63 µM	4.69 µM	> 200 µM	–	436 µM	> 100 µM	> 100 µM	> 100 µM	–	–
O=C(/C=C/c1coc2cc(O)ccc2c1=O)NCc1ccc(F)cc1	> 100 µM	> 100 µM	> 100 µM	> 100 µM	> 200 µM	–	357 µM	33.5 µM	> 100 µM	> 100 µM	–	10.68
O=C(/C=C/c1coc2cc(O)ccc2c1=O)NCc1ccc(F)cc1F	6.61 µM	> 100 µM	> 100 µM	> 100 µM	> 200 µM	32.34	470 µM	23.3 µM	12.3 µM	14.5 µM	38.05	20.16
O=C(/C=C/c1coc2cc(O)ccc2c1=O)NCCc1ccc(F)cc1	6.84 µM	> 100 µM	> 100 µM	> 100 µM	> 200 µM	7.03	102 µM	> 100 µM	15.4 µM	14.6 µM	6.64	–
COc1ccc2c(=O)c(/C=C/C(=O)Nc3ccccc3OC)coc2c1	> 100 µM	> 100 µM	17.6 µM	32.3 µM	> 200 µM	–	1050 µM	> 100 µM	> 100 µM	> 100 µM	–	–
COc1cccc(NC(=O)/C=C/c2coc3cc(OC)ccc3c2=O)c1	12.8 µM	19.2 µM	39.1 µM	11.1 µM	> 200 µM	–	1130 µM	> 100 µM	> 100 µM	> 100 µM	–	–
COc1ccc(NC(=O)/C=C/c2coc3cc(OC)ccc3c2=O)cc1	23 µM	13 µM	> 100 µM	> 100 µM	> 200 µM	–	718 µM	14.2 µM	> 100 µM	> 100 µM	–	50.38
CCOc1ccc(NC(=O)/C=C/c2coc3cc(OC)ccc3c2=O)cc1	> 100 µM	> 100 µM	> 100 µM	3.23 µM	> 200 µM	–	460 µM	> 100 µM	> 100 µM	> 100 µM	–	–
COc1ccc2c(=O)c(/C=C/C(=O)Nc3ccc(F)cc3)coc2c1	26.8 µM	9.68 µM	> 100 µM	33.9 µM	> 200 µM	–	743 µM	> 100 µM	> 100 µM	> 100 µM	–	–
COc1ccc2c(=O)c(/C=C/C(=O)Nc3ccccc3Cl)coc2c1	29.9 µM	22.4 µM	23 µM	58.4 µM	> 200 µM	–	1010 µM	> 100 µM	> 100 µM	> 100 µM	–	–
COc1ccc2c(=O)c(/C=C/C(=O)NCc3ccccc3)coc2c1	11.8 µM	33.4 µM	> 100 µM	13.6 µM	> 200 µM	–	376 µM	56.8 µM	> 100 µM	> 100 µM	–	6.62
COc1ccc2c(=O)c(/C=C/C(=O)NCc3ccc(C)cc3)coc2c1	> 100 µM	> 100 µM	10.2 µM	14.3 µM	> 200 µM	3.11	257 µM	53.5 µM	> 100 µM	82.6 µM	–	4.81
COc1ccc2c(=O)c(/C=C/C(=O)NCc3ccccc3F)coc2c1	> 100 µM	> 100 µM	34 µM	8.45 µM	> 200 µM	2.8	146 µM	68.6 µM	> 100 µM	52.1 µM	–	2.13
COc1ccc2c(=O)c(/C=C/C(=O)NCc3cccc(F)c3)coc2c1	26.9 µM	17.6 µM	28.6 µM	10.1 µM	> 200 µM	5.67	475 µM	75.4 µM	> 100 µM	83.8 µM	–	6.3
COc1ccc2c(=O)c(/C=C/C(=O)NCc3ccc(F)cc3)coc2c1	> 100 µM	> 100 µM	7.96 µM	20.9 µM	> 200 µM	2.26	133 µM	11.2 µM	> 100 µM	58.8 µM	–	11.84
COc1ccc2c(=O)c(/C=C/C(=O)Nc3ccccc3)coc2c1	51 µM	> 100 µM	14 µM	9.05 µM	> 200 µM	32.7	523 µM	> 100 µM	16.9 µM	16 µM	30.85	–
COc1ccc2c(=O)c(/C=C/C(=O)Nc3ccccc3C)coc2c1	23.4 µM	7.27 µM	22.4 µM	26.9 µM	> 200 µM	4	59.7 µM	> 100 µM	15.8 µM	14.9 µM	3.77	–
COc1ccc2c(=O)c(/C=C/C(=O)Nc3cccc(C)c3)coc2c1	> 100 µM	> 100 µM	> 100 µM	15.5 µM	> 200 µM	–	554 µM	34.9 µM	> 100 µM	> 100 µM	–	15.85
COc1ccc2c(=O)c(/C=C/C(=O)Nc3ccc(C)cc3)coc2c1	17.5 µM	24.1 µM	39.3 µM	> 100 µM	> 200 µM	–	979 µM	28.2 µM	> 100 µM	> 100 µM	–	34.69
COc1ccc2c(=O)c(/C=C/C(=O)Nc3cc(C)ccc3C)coc2c1	15.5 µM	58.4 µM	> 100 µM	11.1 µM	> 200 µM	–	1100 µM	> 100 µM	> 100 µM	> 100 µM	–	–
O=c1[nH]cc(F)c(=O)[nH]1 [FLUOROURACIL]	–	–	–	15.8 µM	–	–	–	–	–	–	–	–
